# Compound activity deposited in PubChem BioAssay by several laboratories.
# This is a sample that favours compounds with a hit; in the whole collection about 1.9% have one here.
# MIN6 prolif: MIN6 beta-cell proliferation induction | MIN6 cells proliferation, ATPlite luminescence, 48 h; cells starved in 0.2% serum; 100% = growth in 10% serum | proliferation, % at 10 µM | 330,000 tested, 0.29% active | AID 2380;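 active = compounds whose signal lies at least 3.5 SD above the mean of all wells on their plate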;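 also: 0% = DMSO-treated cells in low-serum medium and 100% = 10% serum control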
# Rce1 inh: yeast Ras-converting enzyme inhibition; yeast membranes, quenched prenylated peptide cleavage fluorescence; calls only; 290,000 tested, 0.27% active; AID 2563;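 active = fall in fluorescence gain of 50% or more versus controls, with final raw signal at or below 3038400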;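 also: plate controls were neutral control wells for no effect and wells lacking membranes for full effect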
# Target sequence (Q03530 whole entry, looked up): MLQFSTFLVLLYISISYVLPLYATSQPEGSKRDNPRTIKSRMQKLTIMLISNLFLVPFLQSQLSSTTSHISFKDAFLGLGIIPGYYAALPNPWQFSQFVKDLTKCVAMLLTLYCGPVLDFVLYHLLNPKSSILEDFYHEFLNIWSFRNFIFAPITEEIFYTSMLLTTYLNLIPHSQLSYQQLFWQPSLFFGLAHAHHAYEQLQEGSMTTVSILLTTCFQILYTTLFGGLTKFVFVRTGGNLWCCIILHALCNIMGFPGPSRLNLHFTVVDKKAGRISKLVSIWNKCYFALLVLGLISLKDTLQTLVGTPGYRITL
# KLK7 zymogen act: proKLK7 (human) activation, primary screen; activation, % at 7 µM; AID 652039; 370,000 tested, 0.9% active; purified proKLK7, EDANS-DABCYL substrate fluorescence; 100% is mature enzyme control, 0% vehicle;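 active = activation above the mean of all tested compounds plus 3 SD, computed per campaign excluding outliers beyond control limits, cut at about 13% in these data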
# Target sequence (P49862 whole entry, looked up): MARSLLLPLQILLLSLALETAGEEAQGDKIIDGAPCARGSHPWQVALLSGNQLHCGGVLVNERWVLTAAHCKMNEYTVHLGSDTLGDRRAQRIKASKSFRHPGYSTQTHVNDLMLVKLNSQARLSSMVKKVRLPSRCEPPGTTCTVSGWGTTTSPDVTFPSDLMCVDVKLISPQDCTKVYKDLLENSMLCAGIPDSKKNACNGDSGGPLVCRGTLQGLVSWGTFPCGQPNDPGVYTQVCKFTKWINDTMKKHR
# T cell HTS: T cell immune modulation candidate; 2C CD8+ T cell-vesicle binding, flow cytometry; hits give low values; response (vesicle binding), % at 7 µM; 330,000 tested, 0.068% active; AID 2052;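 active = response, share of CD8 T cells binding vesicles, and their 90th percentile fluorescence all below set limits, cut at about 80% in these data, passing the limit was not always enough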;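 also: values below 100% mean blocked vesicle binding to the CD8+ T cells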
#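 incubation = binding step 1.5 h, 37 °C, antibody labelling 20 min, ice | test system = 2C mouse CD8+ T cells | read-out basis = percent CD8+ FL2 mean versus row control | controls = Peptide-free naked vesicles (low) and QL9 vesicles with 0.7% DMSO vehicle (high) | detection = flow cytometry of vesicle-bound cells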
# V-ATPase pH: yeast V-ATPase proton transport regulation by pHLuorin | S. cerevisiae, pHLuorin cytosolic pH fluorescence | response, % at 10 µM | 350,000 tested, 0.37% active | AID 504577; in the data active = response mostly above about 7.3%, no sharp cut-off; inactive = mostly below about 5.4%; also: actives read high
# CR mimetic SO: lowers age-related superoxide in aged yeast cells; S. cerevisiae aged cells, superoxide DHE fluorescence; hits give low values; superoxide response (% of plate mean), % at 10 µM; 330,000 tested, 0.18% active; AID 2690;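 active = superoxide response under a set limit, about three screen SD below normal, cut at about 65% in these data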;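 also: yeast aged for seven days with compound at 30 °C before DHE staining; 100% = average MFI of all compound-treated wells on the plate with controls excluded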
# * marks the source's active call; other numbers are inactive results; i = inactive; ? = inconclusive; . = no result shown; + = active, no number.
SMILES,MIN6 prolif,Rce1 inh,KLK7 zymogen act,T cell HTS,V-ATPase pH,CR mimetic SO
COc1ccccc1NC(=O)COC(=O)c1c[nH]c(=O)[nH]c1=O,1,i,0,378,-1,90
COc1cc(Cl)c(C)cc1NC(=O)c1ccccc1-n1cnnn1,-1,.,0,733,0,104
Cc1cc(O)c(NC(=O)c2ccc(Br)o2)cc1C,2,i,-1,333,14*,94
CCCCNC(=S)N=Nc1c(O)n(Cc2ccccc2)c2ccccc12,-3,+,-1,230,-3,93
COc1ccc2nc(NC(=O)C3CCN(C(=O)c4ccco4)CC3)sc2c1,-2,i,0,223,2,105
COC(=O)c1cnn2c3c(c(C)nc12)CCCC3,0,+,3,160,1,103
Cc1coc2c(C)c3oc(=O)c(CCC(=O)NCCC(=O)O)c(C)c3cc12,-2,i,8,292,0,108
COc1ccc(OC)c(NC(=O)CSc2ncccc2C(=O)O)c1,1,i,0,179,3,109
CCO[C@H]1OC(C(=O)Nc2ccccc2)=C[C@@H](c2csc3ccccc23)[C@@H]1CCCO,-5,+,0,.,1,.
CN(C(=O)c1ccc(NC(=O)Cc2ccc(NC(=O)C3CCCN(C(=O)C4CCCCC4)C3)cc2)cc1)C1CC1 (configuration not stated),-2,.,1,838,-3,103
NS(=O)(=O)c1ccc(NC(=O)/C=C/c2ccc3c(c2)OCO3)cc1,0,i,-81,285,0,98
O=C(COc1ncnc2cc([N+](=O)[O-])ccc12)NC(=O)NC1CCCCC1,0,+,-1,224,0,122
CC(C)C[C@@H]1COc2cc(N3CCSCC3)ccc2S(=O)(=O)N1C,.,.,0,.,.,.
COC(=O)[C@@]12CCCCC3=C1N(CCC3)C(=O)[C@H]2CC(=O)NCCCN1CCCC1=O,.,.,0,.,.,.
CN(C)S(=O)(=O)c1ccc(C(=O)NCCc2ccco2)cc1,1,i,0,66*,-2,101
Cc1ccc(-c2csc3nc4c5ccccc5c(NCCCN(C)C)nn4c(=O)c23)cc1,-7,+,-128,342,-5,114
CCn1nc(C(=O)NCCc2ccc3c(c2)OCCO3)c2ccccc2c1=O,4,.,0,47*,11,123
COc1ccccc1NC(=O)CN(c1ccc(C23CC4CC(CC(C4)C2)C3)cc1)S(C)(=O)=O,-7,+,0,275,0,88
O=C(O)c1cc(-c2ccc(N3CCOCC3)cc2)nn1-c1ccc(F)cc1F,-4,+,0,295,-3,87
O=C(C[n+]1cccc2ccccc21)c1ccccc1,0,i,0,318,-3,102
CC1CCN(C(=O)COC(=O)CCCN2C(=O)c3cccc4cccc(c34)C2=O)CC1,-2,i,4,0.0*,3,97
CC(NCc1ccccc1Cl)C(=O)Nc1ccc(S(=O)(=O)N2CCCC2)cc1 (configuration not stated),-2,i,1,0.0*,6,93
COc1ccc(C(=O)NC(=S)NNC(=O)c2ccc3ccccc3n2)cc1,-3,.,0,346,-7,63*
CCOC(=O)C1=CN(Cc2ccco2)S(=O)(=O)NC1c1ccc(Br)cc1F (configuration not stated),.,.,0,.,1,89
COc1ccc(NC(=O)CN2c3cccc4cccc(c34)S2(=O)=O)cc1,-3,i,-1,302,0,106
SMILES,MIN6 prolif,Rce1 inh,KLK7 zymogen act,T cell HTS,V-ATPase pH,CR mimetic SO
CCCN(Cc1nnc(-c2cccs2)o1)C(=O)CN1C(=O)NC2(CCCCC2)C1=O,-2,.,0,.,1,.
CC(=O)c1cccc(NC(=O)CCn2c(=S)oc3ccccc32)c1,1,i,0,103,-1,139
Cc1ccc(N2CC(C)Cn3c2nc2c3c(=O)[nH]c(=O)n2C)cc1C (configuration not stated),1,i,-1,i,-2,96
O=C(CCNC(=O)N1CC(=O)Nc2ccccc21)NCCc1cccc(F)c1,1,+,0,584,-3,128
Cc1cc(C)n2nc(CC(=O)NNC(=O)c3ccc(N(C)C)cc3)nc2n1,0,+,0,472,-1,118
O=Cc1c(Sc2ccccc2)nc2ccccn2c1=O,-4,i,0,456,1,141
Cc1cc2nc(/C=C/c3cccnc3)[nH]c2cc1C,-4,?,44*,324,0,100
O=C(/C=C/c1ccc([N+](=O)[O-])cc1)NCc1ccccn1,-2,i,1,370,1,99
O=C(C1CCC1)N1CCc2cc(S(=O)(=O)C3CCN(Cc4ccc(F)cc4)CC3)ccc21,.,.,0,.,.,.
COCCSc1ncccc1-c1nc2ccccc2[nH]1,.,.,-1,.,.,.
COCc1cc(N2CCNC[C@H]2C)ccc1N1CCN(Cc2ccccc2)[C@H](C)C1,.,.,0,.,.,.
O=C1CN(C(=O)NCC(=O)N2CCCC2)c2ccccc2N1,-4,+,0,471,-5,79
CCOC(=O)c1oc2ccccc2c1NC(=O)CN1CCN(C)CC1,-1,i,-1,166,1,106
C=C(C)Cn1c2ccc(NC(=S)NCc3ccccc3F)cc2c(=O)n1C,.,.,-1,.,.,.
CCCN(C(=O)CSc1ccccc1C(=O)O)C1CCS(=O)(=O)C1 (configuration not stated),-1,.,0,200,15*,111
O=C(c1ccc(N2CCN(C(=O)c3ccc(F)cc3F)CC2)cc1)c1cccc(F)c1,-6,i,-3,565,2,90
CCc1cc2c(-c3ccccc3)cc(=O)oc2c(CN2CCOCC2)c1O,-3,i,0,134,-5,104
CCOC(=O)c1cc2occc2n1Cc1c(F)cccc1Cl,-1,i,0,212,3,99
O=C(O)c1ccccc1SC1CC(=O)N(c2ccccc2)C1=O (configuration not stated),0,i,0,166,-3,113
O=C(CN1CCN(c2ccccn2)CC1)Nc1ccccc1F,-2,i,0,229,-4,95
CCCNC(=O)c1ccc2c(c1)C1C3CCC(C3)C1C(c1ccccc1)N2 (configuration not stated),-5,i,0,588,19*,88
CCN(CC)C1=CC2=CC(=C(C#N)C#N)CCC2CC1 (configuration not stated),2,i,6,256,219*,134
CCn1c2ccccc2c2cc(/C=N/O)ccc21,1,i,-1,332,0,83
Cc1cn([C@H]2C[C@H](O)[C@@H](CCC(=O)NCc3ccc(N(C)C)cc3)O2)c(=O)[nH]c1=O,.,.,0,.,0,.
COc1cccc(CNc2nc3nc(C)cc(C)n3n2)c1,-3,+,1,171,3,102
COc1ccc(/C=C/c2cc(-c3ccc(C)cc3)o[n+]2C)cc1,-6,i,32*,154,1,104
